Test [1] deals with Histone deacetylase (HDAC1 and HDAC2) (Homo sapiens, UniProt Q13547+Q92769). Nature of the test: Inhibition of HDAC1/HDAC2 in human HeLa cells nuclear extract preincubated for 5 mins before Boc-Lys (acetyl)-AMC substrate addition for 30 mins by microplate reader analysis. It counts as cell-based.
Test [2] concerns the target T1, Aminopeptidase N (Sus scrofa, UniProt P15145).
T1 sequence (P15145 whole entry): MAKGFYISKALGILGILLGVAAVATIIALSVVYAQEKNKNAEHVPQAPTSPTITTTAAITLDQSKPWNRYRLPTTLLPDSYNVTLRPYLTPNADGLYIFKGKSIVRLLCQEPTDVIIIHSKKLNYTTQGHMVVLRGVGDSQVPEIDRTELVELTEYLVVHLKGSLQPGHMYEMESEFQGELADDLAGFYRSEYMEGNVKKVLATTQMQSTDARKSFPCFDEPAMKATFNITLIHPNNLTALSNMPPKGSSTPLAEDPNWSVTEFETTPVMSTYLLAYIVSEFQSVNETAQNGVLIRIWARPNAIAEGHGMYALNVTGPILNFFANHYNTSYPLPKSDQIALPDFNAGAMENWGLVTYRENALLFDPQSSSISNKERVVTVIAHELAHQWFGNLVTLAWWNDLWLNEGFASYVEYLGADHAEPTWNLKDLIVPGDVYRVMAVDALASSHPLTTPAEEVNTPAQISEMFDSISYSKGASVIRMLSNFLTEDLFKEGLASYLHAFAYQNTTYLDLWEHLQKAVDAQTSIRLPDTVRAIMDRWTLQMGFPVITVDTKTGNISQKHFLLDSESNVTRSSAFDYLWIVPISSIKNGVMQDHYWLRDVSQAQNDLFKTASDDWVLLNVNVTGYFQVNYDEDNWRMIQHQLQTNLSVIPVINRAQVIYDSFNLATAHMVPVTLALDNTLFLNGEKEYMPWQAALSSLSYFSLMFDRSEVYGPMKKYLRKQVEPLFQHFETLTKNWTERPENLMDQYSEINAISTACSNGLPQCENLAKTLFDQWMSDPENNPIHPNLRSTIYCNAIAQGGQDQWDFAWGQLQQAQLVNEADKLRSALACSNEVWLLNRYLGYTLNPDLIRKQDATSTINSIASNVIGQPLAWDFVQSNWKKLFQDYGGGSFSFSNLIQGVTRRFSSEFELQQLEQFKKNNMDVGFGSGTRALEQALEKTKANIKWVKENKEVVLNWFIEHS
In words: Inhibition of APN in porcine kidney microsomes preincubated for 5 mins before L-leu-p-nitroanilide substrate addition for 30 mins by plate reader analysis.

The subject of a further test is H22. In words: Antimetastasis activity against mouse H22 cells implanted in mouse assessed as inhibition of tumour growth at 80 mg/kg/day, po administered 6 days/week for 2 weeks. It counts as functional. An outline of the steps:
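H22 tumour cells given to mice via the caudal vein; animals randomly divided into 3 groups. Control received the same volume of excipient; the other groups received inhibitor orally at 80 mg/kg/day, 6 days/week for 2 weeks.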

The subject of the next test is ES2. Nature of the test: Antiinvasive activity against human ES2 cells assessed as reduction in cell invasion at 150 uM after 8 hrs by crystal violet staining based Matrigel assay. It counts as functional. An outline of the steps: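 Matrigel-coated transwell chambers rehydrated 2 h in RPMI-1640 + 1% FBS; lower chamber RPMI-1640 + 10% FBS. Compounds in 1% FBS medium added to the upper chamber with ES-2 cells (1 × 10^5/well) at the same time; invasion 8 h at 37 °C. Non-invaded cells swabbed off; remaining cells fixed, stained with 0.1% crystal violet, counted in five random fields (×100) per insert; mean of three independent experiments.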

For test [3], the target named is Aminopeptidase N (Homo sapiens, UniProt P15144). Nature of the test: Inhibition of APN in human ES2 cells preincubated for 5 mins before L-leu-p-nitroanilide substrate addition for 1 hr by photometry. The format is cell-based. An outline of the steps: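 ES-2 ovarian clear cell carcinoma cell suspension (1 × 10^5 cells/well) used as the APN source in 10 mM PBS pH 7.4; inhibitors in buffer with 0.2% DMSO final. Pre-incubation 5 min at room temperature, then L-Leu-p-nitroanilide added, 1 h at 37 °C. Supernatant after centrifugation read by UV-Vis spectrophotometry; IC50 from regression of concentration/inhibition-rate data.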
Sequence of Aminopeptidase N (Homo sapiens, UniProt P15144) (P15144 whole entry): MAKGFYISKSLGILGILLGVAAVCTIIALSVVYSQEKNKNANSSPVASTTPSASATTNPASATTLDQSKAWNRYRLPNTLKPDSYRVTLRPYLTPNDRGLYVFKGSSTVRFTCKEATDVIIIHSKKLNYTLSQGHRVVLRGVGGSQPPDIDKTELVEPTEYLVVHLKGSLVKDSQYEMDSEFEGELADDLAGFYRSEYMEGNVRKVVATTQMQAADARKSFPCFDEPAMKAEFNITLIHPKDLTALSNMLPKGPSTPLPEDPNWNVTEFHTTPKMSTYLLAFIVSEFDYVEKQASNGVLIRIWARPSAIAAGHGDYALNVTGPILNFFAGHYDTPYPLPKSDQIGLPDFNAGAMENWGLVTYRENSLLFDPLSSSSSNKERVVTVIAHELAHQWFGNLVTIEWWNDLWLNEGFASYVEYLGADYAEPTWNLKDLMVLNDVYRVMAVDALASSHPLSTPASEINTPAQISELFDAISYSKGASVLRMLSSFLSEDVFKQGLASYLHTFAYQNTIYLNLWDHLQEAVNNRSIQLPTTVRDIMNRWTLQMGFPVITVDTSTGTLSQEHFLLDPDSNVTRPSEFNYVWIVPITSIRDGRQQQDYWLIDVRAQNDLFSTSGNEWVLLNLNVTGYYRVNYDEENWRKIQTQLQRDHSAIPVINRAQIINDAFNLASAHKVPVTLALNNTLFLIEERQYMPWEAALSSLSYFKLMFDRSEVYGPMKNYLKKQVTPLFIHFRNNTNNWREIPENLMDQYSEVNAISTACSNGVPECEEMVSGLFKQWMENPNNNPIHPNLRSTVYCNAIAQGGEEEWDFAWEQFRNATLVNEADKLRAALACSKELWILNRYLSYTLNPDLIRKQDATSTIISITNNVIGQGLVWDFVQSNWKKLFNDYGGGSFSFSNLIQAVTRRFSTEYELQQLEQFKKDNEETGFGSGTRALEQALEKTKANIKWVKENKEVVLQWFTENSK

Active and inactive are the calls of the source. No cut-off for these calls is given here.

The term IC50 denotes the midpoint of a concentration-inhibition curve. Low readings indicate greater potency, high ones weaker potency. Broadly, the inhibition in vivo is the share of the control response that was lost under treatment.

In the case of `CC(C)C[C@H](NC(=O)NCc1c(Cl)cccc1Cl)C(=O)NO`, the IC50 is above 100 µM in test [1] and 0.58 µM at Aminopeptidase N [2].

On to `COc1ccc(NC(=O)N[C@@H](CC(C)C)C(=O)NO)cc1F`, for which the IC50 in test [1] is above 100 µM; against Aminopeptidase N [2] it was 0.42 µM.

Regarding `Cc1ccc(NC(=O)N[C@@H](CC(C)C)C(=O)NO)c(C)c1`, the IC50 in test [1] was above 100 µM; against Aminopeptidase N [2], 0.18 µM.

For the compound `CC(C)C[C@H](NC(=O)[C@@H](O)[C@H](N)Cc1ccccc1)C(=O)O` [UBENIMEX], the half-maximal inhibitory concentration (IC50) in test [1] is above 100 µM. For the same compound, the inhibition in vivo at 80 mg/kg/day in the test with H22 amounted to 75.9%. Moreover, in the test on ES2, the inhibition result is “Active”.

For the compound `Cc1ccc(NC(=O)N[C@@H](CC(C)C)C(=O)NO)cc1Cl`, the results for the IC50 (in test [1]; at Aminopeptidase N [2]) were above 100 µM and 0.09 µM, respectively.

Turning to `Cc1cccc(CNC(=O)N[C@@H](CC(C)C)C(=O)NO)c1C`, the IC50 is above 100 µM in test [1] and 0.07 µM on Aminopeptidase N [2].

Take `CC(C)C[C@H](NC(=O)Nc1c(C(C)C)cccc1C(C)C)C(=O)NO`: the IC50 in test [1] is above 100 µM; against Aminopeptidase N [2], 0.05 µM.

For the compound `Cc1cccc(C)c1NC(=O)N[C@@H](CC(C)C)C(=O)NO`, the results for the IC50 (on Aminopeptidase N [3]; in test [1]; against Aminopeptidase N [2]) were 0.12 µM, above 100 µM and 0.02 µM, respectively. Further, the inhibition in vivo at 80 mg/kg/day in the test on H22 came out at 91.7%. Further, the inhibition entry in the test on ES2 was “Active”.

For `COc1ccc(NC(=O)N[C@@H](CC(C)C)C(=O)NO)c(OC)c1`, the values for the IC50 (in test [1]; at Aminopeptidase N [2]) were above 100 µM and 0.46 µM, respectively.

In the case of `Cc1ccc(CNC(=O)N[C@@H](CC(C)C)C(=O)NO)cc1C`, the IC50 in test [1] was above 100 µM; against Aminopeptidase N [2], 0.44 µM.

As to `Cc1cc(C)c(NC(=O)N[C@@H](CC(C)C)C(=O)NO)c(C)c1`, the IC50 in test [1] is above 100 µM; against Aminopeptidase N [2], 0.08 µM.

As to `CC(C)C[C@H](NC(=O)Nc1ccc(Cl)cc1Cl)C(=O)NO`, the IC50 in test [1] was above 100 µM; on Aminopeptidase N [2], 0.56 µM.

As to `COc1ccc(CNC(=O)N[C@@H](CC(C)C)C(=O)NO)c(OC)c1`, the IC50 was above 100 µM in test [1] and 0.46 µM against Aminopeptidase N [2].

Turning to `CC(C)C[C@H](NC(=O)NCc1c(F)cccc1F)C(=O)NO`, the results for the IC50 (in test [1]; against Aminopeptidase N [2]) were above 100 µM and 0.69 µM, respectively.

Consider `CCc1cccc(CC)c1NC(=O)N[C@@H](CC(C)C)C(=O)NO`, for which the figures for the IC50 (on Aminopeptidase N [3]; in test [1]; on Aminopeptidase N [2]) were 0.28 µM, above 100 µM and 0.03 µM, respectively. In addition, in the test on ES2, the inhibition result is “Active”.

Turning to `CC(C)C[C@H](NC(=O)NCc1ccc(F)cc1F)C(=O)NO`, the figures for the IC50 (in test [1]; on Aminopeptidase N [2]) were above 100 µM and 0.33 µM, respectively.

In the case of `CC(C)C[C@H](NC(=O)NCc1ccc(F)c(F)c1)C(=O)NO`, the IC50 is above 100 µM in test [1] and 0.42 µM on Aminopeptidase N [2].

`CC(C)C[C@H](NC(=O)Nc1ccc(F)cc1F)C(=O)NO`: the values for the IC50 (in test [1]; at Aminopeptidase N [2]) were above 100 µM and 0.34 µM, respectively.

In the case of `CC(C)C[C@H](NC(=O)Nc1c(F)cccc1F)C(=O)NO`, the IC50 in test [1] is above 100 µM; against Aminopeptidase N [2] it was 0.23 µM.

Compound `CC(C)C[C@H](NC(=O)Nc1ccccc1)C(=O)NO` had an IC50 in test [1] above 100 µM.

The values above are taken from ChEMBL document CHEMBL3763112, “Novel leucine ureido derivatives as aminopeptidase N inhibitors. Design, synthesis and activity evaluation” (Eur J Med Chem, 2016).
